B1: tRNA (parent)
chain: GUUCCGUUGGCGUAAUGGUAACGCGUCUCCCUCCUAAGGAGAAGACUGCGGGUUCGAGUCCCGUACGGAACG

Variants at the floor of the assay were thinned out.

This is an account of results in the RNAGym collection of RNA variant scans (doi:10.1126/science.aae0568).

This data set covers variants of B1. Description: yeast fitness relative to wild type (ratio to wild type); higher = fitter; tRNA-Arg(CCU), competitive growth, 37 C, YPD. Put shortly: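 Variants of the tRNA-Arg(CCU) gene were chemically synthesised with a 3% per-site mutation rate across 69 sites and placed at the native genomic locus in Saccharomyces cerevisiae. Six parallel replicates of the pooled strains were competed in YPD at 37°C for 24 hours, and gene amplicons from the start and end populations were read by 100-nucleotide paired-end sequencing. Darwinian fitness relative to wild type was derived from changes in genotype frequencies. Genotypes required ≥ 100 starting reads, and estimates < 0.5 were set to 0.5.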
Regarding C34U A43G, the yeast fitness turned out to be 0.789.

In the case of C34U G41A, the yeast fitness stood at 0.606.

Regarding C34G A43C C49U G56A, the yeast fitness was not above 0.5.

Turning to C34G U59G G68U, the yeast fitness is 0.576.

For the variant C34U A57U, the yeast fitness was not above 0.5.

With C34U A57G, the yeast fitness was 0.737.

For C34G U64A, the yeast fitness came to 0.654.

C34G U64G: the yeast fitness was 0.518.

In the case of C34U C46U U64A, the yeast fitness came to 0.642.

As to C34G G48A A57G, the yeast fitness amounted to 0.631.

For the variant C34U A42C, the yeast fitness was 0.664.

As for C34U A42U, the yeast fitness worked out at 0.74.

Turning to C34U C49G G52C C55U C62G, the yeast fitness is 0.75.

For C34G A40U A43C C46A G63C, the yeast fitness is not above 0.5.

C34U A70C: the yeast fitness stood at 0.73.

For C34U A70G, the yeast fitness was 0.803.

Take C34U A70U: the yeast fitness is 0.662.

C34U C46G G58C C60U C66G: the yeast fitness was not above 0.5.

Regarding C34U A36C A70C, the yeast fitness came to 0.594.

Take C34G C49U A57U: the yeast fitness was not above 0.5.

As for C34U A42C A43U, the yeast fitness was not above 0.5.

Turning to C34U A42U C66U, the yeast fitness is not above 0.5.

For the variant C34G A40G C46G C49A U59C, the yeast fitness is 0.55.

Take C34U C66A: the yeast fitness is not above 0.5.

Regarding C34G G48C G67A, the yeast fitness is not above 0.5.

C34U A37U G41A G50C: the yeast fitness is not above 0.5.

As for C34G A40C A43U, the yeast fitness was not above 0.5.

For C34U A69U, the yeast fitness stood at 0.667.

For C34U A40C, the yeast fitness was 0.613.

On to C34G G58C A69C, for which the yeast fitness turned out to be 0.576.

Regarding C34G C62G C66G A69C, the yeast fitness was not above 0.5.

C34A G41A C62U: the yeast fitness is not above 0.5.

Take C34U C60U: the yeast fitness is 0.563.

In the case of C34U A40C A42C G48A, the yeast fitness was not above 0.5.

With C34G A36C A70C, the yeast fitness was not above 0.5.

Regarding C34A U53C, the yeast fitness came to 0.559.

Consider C34A U53A, for which the yeast fitness turned out to be 0.541.

On to C34U C61G A65C C66G, for which the yeast fitness is not above 0.5.

Consider C34U G38A G56A, for which the yeast fitness was 0.611.

C34A U47G C49G C60G: the yeast fitness was determined as 0.571.

Turning to C34G A42C, the yeast fitness turned out to be 0.573.

Take C34A G41C: the yeast fitness is 0.757.

Turning to C34G A40C G44A, the yeast fitness was not above 0.5.

In the case of C34G C49G C61U A70C, the yeast fitness was not above 0.5.

For C34G G38A, the yeast fitness came to 0.624.

On to C34G G38C, for which the yeast fitness was 0.587.

For the variant C34U A37U G58C, the yeast fitness turned out to be 0.543.

Take C34A U54A G67A: the yeast fitness was not above 0.5.

On to C34G A42U G44A A45C G48C U64A, for which the yeast fitness is not above 0.5.

As to C34A G50C G51A C61G, the yeast fitness was not above 0.5.

As to C34G G41A A42C G67C, the yeast fitness turned out to be 0.597.

With C34G G41A A42C C66U, the yeast fitness was not above 0.5.

C34G A42C C46U U54A C55G G58C C66A: the yeast fitness is not above 0.5.

Take C34G U59C: the yeast fitness stood at 0.602.

Regarding C34U A40C C62U, the yeast fitness came to 0.507.

For the variant C34G A45U U53G A57G, the yeast fitness amounted to 0.569.

As to C34G A37C G56A, the yeast fitness turned out to be 0.527.

Turning to C34U A36U G52C A69U, the yeast fitness is not above 0.5.

On to C34G G48C, for which the yeast fitness amounted to 0.519.

Consider C34U A40G C46A C49G A65G, for which the yeast fitness was not above 0.5.

For C34U A37U C66U, the yeast fitness is not above 0.5.

In the case of C34U A40G A69U, the yeast fitness was 0.574.

Take C34U G48A C49G: the yeast fitness worked out at 0.563.

As to C34U A40U C61G, the yeast fitness was not above 0.5.

For the variant C34G C49G G68C, the yeast fitness is 0.629.

C34G C61U: the yeast fitness came out at 0.602.

For the variant C34G G68U, the yeast fitness was found to be 0.638.

C34U A36C C46G: the yeast fitness is not above 0.5.

Turning to C34G A40G, the yeast fitness was 0.642.

For C34U C66U G67A, the yeast fitness was not above 0.5.

Turning to C34U A37U C46A G51A, the yeast fitness was determined as 0.567.

With C34G C66A A69C, the yeast fitness was 0.599.

On to C34G C49G C61U U64A, for which the yeast fitness was not above 0.5.

Regarding C34U C49A G56C C62A A65C, the yeast fitness came out at 0.519.

Take C34U A37G C46U C61A: the yeast fitness worked out at 0.589.

Take C34U A40C G68C: the yeast fitness is not above 0.5.

C34U A42C G56C: the yeast fitness is not above 0.5.

Consider C34U A36U, for which the yeast fitness is not above 0.5.

Regarding C34G A57C G63A, the yeast fitness is not above 0.5.

On to C34A G51A, for which the yeast fitness is 0.656.

As for C34U C62U, the yeast fitness was 0.673.

Consider C34G G44A C49A U53A A69U, for which the yeast fitness is not above 0.5.

For C34G C62G, the yeast fitness was 0.559.

As to C34G A36C C55G, the yeast fitness was not above 0.5.

On to C34G G52A A65U, for which the yeast fitness was not above 0.5.

As for C34U A36G C55A, the yeast fitness was not above 0.5.

C34G A37U C49G: the yeast fitness turned out to be 0.576.

As for C34G G63A G67A, the yeast fitness is not above 0.5.

Consider C34U C49U C61U, for which the yeast fitness stood at 0.512.

On to C34G C55G U59C C60U G67U A70C, for which the yeast fitness is not above 0.5.

With C34U A36G A57G, the yeast fitness was not above 0.5.

C34U G39C A45G: the yeast fitness was not above 0.5.

Consider C34U C49U, for which the yeast fitness was found to be 0.866.

As for C34U G39C, the yeast fitness is 0.571.

As for C34U G39A G48C A65U, the yeast fitness is not above 0.5.

As to C34G G56A, the yeast fitness is 0.639.

On to C34U C49U A65C, for which the yeast fitness worked out at 0.612.

Consider C34U G39C C66U, for which the yeast fitness was not above 0.5.

Take C34G C49U: the yeast fitness was 0.708.

On to C34G G41C, for which the yeast fitness came out at 0.617.

As to C34U A36U C66U, the yeast fitness is not above 0.5.

Consider C34G U47G, for which the yeast fitness was 0.561.

Turning to C34U G39C A69U, the yeast fitness is not above 0.5.

As to C34U A40C A43G, the yeast fitness stood at 0.513.

Turning to C34G A40U U47A G67C, the yeast fitness was not above 0.5.

Regarding C34G C60U C61U, the yeast fitness is 0.545.

Consider C34G C49G U54A A57C G68A, for which the yeast fitness was not above 0.5.

As to C34G A45C, the yeast fitness was 0.569.

In the case of C34G A45G, the yeast fitness worked out at 0.657.

Regarding C34G A57U, the yeast fitness was found to be 0.523.

For the variant C34G A57G, the yeast fitness was 0.568.

C34U A36C U53C: the yeast fitness was not above 0.5.

Consider C34G C55U G63A, for which the yeast fitness is not above 0.5.

For the variant C34U G44A A65G, the yeast fitness is not above 0.5.

C34G A37C C62A: the yeast fitness is not above 0.5.

With C34G A42C G51C, the yeast fitness came to 0.525.

Regarding C34G G52C A70U, the yeast fitness came to 0.542.

For C34U A37G, the yeast fitness was determined as 0.538.

With C34G U53G, the yeast fitness is not above 0.5.

As to C34G U35C, the yeast fitness was determined as 0.613.

With C34U C60G A69G, the yeast fitness was not above 0.5.

In the case of C34U G44C U47G, the yeast fitness was determined as 0.659.

Consider C34G U35A A57U, for which the yeast fitness is not above 0.5.

Regarding C34U A40G U54C A57G, the yeast fitness is not above 0.5.

Take C34A G56C: the yeast fitness was not above 0.5.

In the case of C34A G68U, the yeast fitness stood at 0.647.

With C34A G68C, the yeast fitness stood at 0.841.

Turning to C34U C46G A69U, the yeast fitness was determined as 0.576.

Regarding C34G U59A G68A, the yeast fitness was not above 0.5.

Regarding C34G C49G U54C C61U A69G, the yeast fitness was not above 0.5.

As to C34U A40G C55G, the yeast fitness is not above 0.5.

On to C34G G52A, for which the yeast fitness came to 0.562.

As for C34G G52C, the yeast fitness is not above 0.5.

For the variant C34U C62G C66G G67U, the yeast fitness is not above 0.5.

Consider C34U A37U G58C C62A, for which the yeast fitness was 0.736.

Take C34U G44C U47G A65G: the yeast fitness is not above 0.5.

In the case of C34G C46A C62U, the yeast fitness worked out at 0.541.

On to C34G C62A G63A, for which the yeast fitness is not above 0.5.

Take C34U A65U: the yeast fitness came out at 0.574.

With C34G A45C C62G, the yeast fitness is not above 0.5.

As to C34G G41C A69U, the yeast fitness was not above 0.5.

As to C34G A69U A70C, the yeast fitness was determined as 0.696.

In the case of C34G G39C, the yeast fitness amounted to 0.58.

As for C34G G39A, the yeast fitness came out at 0.703.

Turning to C34A U64C, the yeast fitness worked out at 0.834.

In the case of C34G G58A G63C, the yeast fitness is not above 0.5.

On to C34U C49U A69U, for which the yeast fitness turned out to be 0.607.

As to C34U A36C A40C C55A C66U, the yeast fitness stood at 0.526.

On to C34U C55G, for which the yeast fitness was determined as 0.56.

Consider C34U G44C U47G A65C C66G, for which the yeast fitness is not above 0.5.

As for C34G U54G, the yeast fitness is not above 0.5.

Turning to C34G A43U C55U A57C C66A, the yeast fitness was 0.639.

For the variant C34A G52C G63C, the yeast fitness worked out at 0.681.

Regarding C34U G39C G50A, the yeast fitness turned out to be 0.557.

Turning to C34G A40C G48A, the yeast fitness was not above 0.5.

For the variant C34G A36G A57U, the yeast fitness is not above 0.5.

In the case of C34U A40G U47C, the yeast fitness is not above 0.5.

As for C34U C46U A69G A70U, the yeast fitness was not above 0.5.

Turning to C34U C49U C55U G67A, the yeast fitness is not above 0.5.

For C34U A36U C66U A69U, the yeast fitness turned out to be 0.612.

On to C34A G52A C61G G63A, for which the yeast fitness is not above 0.5.

As for C34U C61A, the yeast fitness came out at 0.563.

With C34G A42G A43U, the yeast fitness turned out to be 0.635.

As to C34G A36U G58A, the yeast fitness amounted to 0.605.

For C34G A42G C62U, the yeast fitness was 0.589.

Turning to C34G C49U A65C, the yeast fitness was 0.532.

C34A U59G: the yeast fitness is 0.745.
